# Results of several laboratories.
# Compare with care: the assays were run in different laboratories.
# BMP2K: BMP-2-inducible protein kinase (BMP2K, Homo sapiens, UniProt Q9NSY1)
# BRWD3: BRWD3 (Homo sapiens, UniProt Q6RI45)
# Grm1: Metabotropic glutamate receptor 1 (Grm1, Rattus norvegicus, UniProt P23385)
# HTR2C: 5-hydroxytryptamine receptor 2C (HTR2C, Homo sapiens, UniProt P28335)
# murC: UDP-N-acetylmuramate--L-alanine ligase (murC, Escherichia coli K-12, UniProt P17952)
# MTNR1A: Melatonin receptor type 1A (MTNR1A, Homo sapiens, UniProt P48039)
# Trypanothione synthetase: Trypanothione synthetase (Trypanosoma cruzi, UniProt Q9GT49)
target,test,test system,setting,endpoint,value,SMILES
BMP2K,"enzyme activity, inhibitor, radiometric",,1 µM,remaining activity,-1%,O=C(NCCCNc1nc(Nc2cccc(NC(=O)N3CCCC3)c2)ncc1Br)C1CCC1
"Serine/threonine-protein kinase SIK3 (SIK3, Homo sapiens, UniProt Q9Y2K2)","enzyme activity, inhibitor, radiometric",,1 µM,activity vs control,93%,FC(F)(F)Oc1cccc(-c2cnc3ccc(-c4ccncc4)nn23)c1
BRWD3,"thermal stability, DSF",,10 µM,ΔTm,0.55 °C,C[S+]([O-])c1ccc(-c2nc(-c3ccncc3)c(-c3ccc(F)cc3)[nH]2)cc1 (stereo not drawn)
Grm1,"calcium signal, positive allosteric modulator",T-REx-293,,Emax,118%,Cc1cccnc1C(=O)Nc1ccc(N2C(=O)c3cccc(Cl)c3C2=O)c(Cl)c1
HTR2C,"ligand displacement, radioligand",,10 µM,inhibition,48.8%,COc1cc(NC(C)=O)c(Cl)cc1C(=O)Nc1nccs1
Grm1,"calcium signal, positive allosteric modulator",T-REx-293,,Emax,77%,O=C(Nc1ccc(N2C(=O)c3ccccc3C2=O)c(Cl)c1)c1ncccc1Cl
murC,"enzyme activity, inhibitor, absorbance",,100 µM,remaining activity,97%,O=C(Nc1ccc(C=NNS(=O)(=O)c2ccc3ccccc3c2)cc1)c1ccccc1
BMP2K,"enzyme activity, inhibitor, radiometric",,1 µM,remaining activity,47%,Cc1nn(CC(F)(F)F)cc1Nc1ncc(Br)c(NCCc2cnc[nH]2)n1
MTNR1A,"β-arrestin recruitment, agonist",CHO-K1,90 min,Emax,75%,CCc1ccc2scc(CCNC(C)=O)c2c1
BMP2K,"enzyme activity, inhibitor, radiometric",,1 µM,remaining activity,1%,NS(=O)(=O)c1ccc(CNc2nc(Nc3cccc(NC(=O)N4CCCC4)c3)ncc2Br)cc1
murC,"enzyme activity, inhibitor, absorbance",,100 µM,remaining activity,100%,N#Cc1ccc(COc2ccccc2C=NNS(=O)(=O)Cc2ccccc2)cc1
MTNR1A,"cAMP, agonist, TR-FRET",CHO-K1,20 min,Emax,92%,COc1cc2c(CCNC(C)=O)c(I)[nH]c2cc1[N+](=O)[O-]
BMP2K,"enzyme activity, inhibitor, radiometric",,1 µM,remaining activity,19%,Cc1nn(CC(F)(F)F)cc1Nc1ncc(Br)c(NCCCNC(=O)C2CCC2)n1
HTR2C,"ligand displacement, radioligand",,10 µM,inhibition,17.4%,Oc1cccc(Nc2nc(-c3ccc(F)cc3F)cs2)c1
"Macrophage migration inhibitory factor (MIF, Homo sapiens, UniProt P14174)","enzyme activity, substrate",,,Km,760 µM,O=C(O)C(=O)Cc1ccccc1
"B1 bradykinin receptor (BDKRB1, Homo sapiens, UniProt P46663)","ligand displacement, radioligand",,10 µM,inhibition,8%,CCN(Cc1ccccc1C(F)(F)F)C(=O)C1CCN(S(=O)(=O)c2ccc3[nH]ncc3c2)CC1
BMP2K,"enzyme activity, inhibitor, radiometric",,1 µM,remaining activity,96%,Cc1nn(CC(F)(F)F)cc1Nc1ncc(C2CC2)c(NCCc2c[nH]cn2)n1
"Rho-associated protein kinase 2 (ROCK2, Homo sapiens, UniProt O75116)","enzyme activity, inhibitor",,10 µM,remaining activity,3%,CCCOc1ccc(OC)c(F)c1C(=O)c1ccc(C(=O)N[C@@H]2CNC[C@H]2NC(=O)c2ccc3[nH]ncc3c2)cc1
Trypanothione synthetase,"enzyme activity, inhibitor, absorbance",,30 µM,inhibition,10.1%,NNC(=O)CN1C(=O)Cc2c([nH]c3ccc(Br)cc23)-c2ccc(Cl)cc21
"Serine hydroxymethyltransferase, cytosolic (SHMT1, Homo sapiens, UniProt P34896)",thermal stability,,50 µM,ΔTm,9.2 °C,CC(CCC(=O)NCC(=O)O)C1CCC2C3CCC4CC(O)CCC4(C)C3CC(O)C12C (stereo not drawn)
"Testis-specific serine/threonine-protein kinase 1 (TSSK1B, Homo sapiens, UniProt Q9BXA7)","enzyme activity, inhibitor, FRET",,1 µM,inhibition,-2%,CN(C)C1CCN(CC#Cc2nn(C3CCCC3)c3nc(NCc4ccccc4)ncc23)C1 (stereo not drawn)
Trypanothione synthetase,"enzyme activity, inhibitor, absorbance",,30 µM,inhibition,6.7%,NCCCCNC(=O)CN1C(=O)Cc2c([nH]c3ccc(Br)cc23)-c2ccc(Cl)cc21
"Serine/threonine-protein kinase MRCK gamma (CDC42BPG, Homo sapiens, UniProt Q6DT37)",cell-free assay,,23.5 nM,remaining signal,100%,Cc1ccc(C(=O)Nc2ccc(CN3CCN(C)CC3)c(C(F)(F)F)c2)cc1C#Cc1cnc2cccnn12
Trypanothione synthetase,"enzyme activity, inhibitor, absorbance",,30 µM,inhibition,29.6%,O=C(CN1C(=O)Cc2c([nH]c3ccc(Br)cc23)-c2ccc(Cl)cc21)Nc1ccccc1
murC,"enzyme activity, inhibitor, absorbance",,50 µM,remaining activity,71%,O=C(Nc1ccc(C=NNS(=O)(=O)c2ccc3ccccc3c2)cc1)c1ccc([N+](=O)[O-])cc1
BMP2K,"enzyme activity, inhibitor, radiometric",,1 µM,remaining activity,8%,O=C(NCCCNc1nc(Nc2cccc(NC(=O)N3CCCC3)c2)ncc1C1CC1)C1CCC1
MTNR1A,"β-arrestin recruitment, agonist",CHO-K1,90 min,Emax,95%,COc1cc(I)c2[nH]cc(CCNC(C)=O)c2c1
BMP2K,"enzyme activity, inhibitor, radiometric",,1 µM,remaining activity,1%,O=C(NCCCNc1nc(Nc2cccc(NC(=O)N3CCCC3)c2)ncc1I)c1cccs1
MTNR1A,"GTPγS binding, agonist, radiometric",,cell membranes,Emax,8%,COc1ccc2c(c1)C(CNC(N)=O)Cc1ccccc1C2 (stereo not drawn)
BRWD3,"thermal stability, DSF",,10 µM,ΔTm,-0.5 °C,Cc1cc2c(cc1N1C(=O)c3cccc4c(Cl)ccc(c34)C1=O)n(C)c(=O)n2C
MTNR1A,"β-arrestin recruitment, agonist",CHO-K1,90 min,Emax,92%,COc1ccc2ncn(CCNC(C)=O)c2c1
Trypanothione synthetase,"enzyme activity, inhibitor, absorbance",,30 µM,inhibition,16.8%,CN1CCN(CCNC(=O)CN2C(=O)Cc3c([nH]c4ccc(Br)cc34)-c3ccc(Cl)cc32)CC1
murC,"enzyme activity, inhibitor, absorbance",,50 µM,remaining activity,65%,O=[N+]([O-])c1cccc(COc2ccccc2C=NNS(=O)(=O)c2ccc3ccccc3c2)c1
MTNR1A,"β-arrestin recruitment, agonist",CHO-K1,90 min,Emax,91%,COc1ccc2[nH]cc(CCNC(C)=O)c2c1I
murC,"enzyme activity, inhibitor, absorbance",,100 µM,remaining activity,36%,N#Cc1ccc(COc2ccccc2C=NNS(=O)(=O)c2ccc3ccccc3c2)cc1
MTNR1A,"β-arrestin recruitment, agonist",CHO-K1,90 min,Emax,101%,COc1cc2c(CCNC(C)=O)c[nH]c2cc1I
